Measured values published in BindingDB's records for doi:10.1016/j.ejmech.2010.04.038 (B.V. Patel Pharmaceutical Education and Research …, 2010).

Molecular target: Transcription factor Jun (Homo sapiens, UniProt P05412)
Test: Inhibition of AP1 expressed in HEK293 cells assessed as inhibition of PMA-induced transcriptional activation treated 24 hrs before PMA challenge by luciferase reporter gene assay
Method in brief: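 Six-point dose response […] and rising in ½-log steps, screened as in the primary reporter assay. IC50 calculated from the dose-response data.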

Transcription factor Jun, sequence (P05412 whole entry): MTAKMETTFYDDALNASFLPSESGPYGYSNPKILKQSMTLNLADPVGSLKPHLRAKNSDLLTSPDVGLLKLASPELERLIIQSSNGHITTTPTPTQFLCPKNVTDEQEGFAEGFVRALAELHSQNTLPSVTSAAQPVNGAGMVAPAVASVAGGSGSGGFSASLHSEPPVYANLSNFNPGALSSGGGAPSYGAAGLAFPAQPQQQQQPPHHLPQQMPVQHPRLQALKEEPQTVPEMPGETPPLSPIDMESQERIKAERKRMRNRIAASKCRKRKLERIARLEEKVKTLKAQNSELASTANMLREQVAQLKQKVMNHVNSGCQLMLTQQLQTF

Point of comparison: `O=c1c2ccccc2nc(-c2sc(Nc3ccc(Cl)cc3)nc2-c2ccccc2)n1-c1ccc(Cl)cc1` [3-(4-Chloro-phenyl)-2-[2-(4-chloro-phenylamino)-4-phenyl-thiazol-5-yl]-3H-quinazolin-4-one], IC50 4.3 µM. Against it:
- CNc1nc(-c2ccccc2)c(-c2nc3ccccc3c(=O)n2-c2ccc(Cl)cc2)s1 [3-(4-Chloro-phenyl)-2-(2-methylamino-4-phenyl-thiazol-5-yl)-3H-quinazolin-4-one] — higher, > 500 µM
- COc1ccc(-n2c(-c3sc(Nc4ccc(Cl)cc4)nc3-c3ccccc3)nc3ccccc3c2=O)cc1 [2-[2-(4-Chloro-phenylamino)-4-phenyl-thiazol-5-yl]-3-(4-methoxy-phenyl)-3H quinazolin-4-one] — 3.3-fold higher, 14 µM
- CCOC(=O)Nc1nc(-c2ccccc2)c(-c2nc3ccccc3c(=O)n2-c2ccccc2)s1 [[5-(4-Oxo-3-phenyl-3,4-dihydro-quinazolin-2-yl)-4-phenylthiazol-2-yl]-carbamic acid ethyl ester] — within 1.5-fold, 5.7 µM
- CNc1nc(C)c(-c2nc3ccccc3c(=O)n2-c2ccc(Cl)cc2)s1 [3-(4-Chloro-phenyl)-2-(4-methyl-2-methylamino-thiazol-5-yl)-3H-quinazolin-4-one] — within 1.5-fold, 3 µM
- CCOC(=O)Nc1nc(C)c(-c2nc3ccccc3c(=O)n2-c2ccc(Cl)cc2)s1 [{5-[3-(4-Chloro-phenyl)-4-oxo-3,4-dihydro-quinazolin-2-yl]-4-methyl-thiazol-2-yl}-carbamic acid ethyl ester] — 2.3-fold higher, 10 µM
